Screens as filed in PubChem.
Shown are actives, neighbours in structure and some others; about 4.5% of the full set was active somewhere.
CHOP inh: inhibitors of CHOP promoter induction, primary screen, cell-based, unfolded protein response, luciferase reporter. CHO-K1 CHOP-promoter luciferase, tunicamycin-induced, 15-18 h. inhibition, % at 10 µM. AID 2732, 2010. 220,000 compounds, 3.8% hits;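 active = compounds that reduced the stress-induced luciferase reporter signal by more than about 70% of percent inhibition, limit read from the data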;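 note: 0% = tunicamycin plus vehicle and 100% = wells without tunicamycin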
NS3 helicase inh: inhibitors of HCV NS3 helicase, primary screen, biochemical, Cy5 molecular beacon fluorescence. NS3 helicase DNA unwinding. inhibition, % at 10.9 µM. 290,000 compounds, 0.56% hits;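 active = inhibition above the mean of all tested compounds plus 3 SD, set per campaign, cut at about 35% in these data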;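 note: 0% = DMSO wells and 100% = thioflavine S control wells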
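Test system: hepatitis C virus NS3 helicase domain fragment enzyme. Also added: annealed dual-labelled DNA beacon duplex, ATP-started. Timing: 60 min unwinding reaction at 25 °C after ATP addition. Technique: Cy5 fluorescence. Measure: % inhibition of unwinding.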
PfM18AAP inh-1: PfM18AAP inhibitors, malaria aminopeptidase, primary screen, biochemical, QFRET, recombinant enzyme; H-Glu-NHMec fluorogenic cleavage; inhibition, % at 7.35 µM; 290,000 compounds, 1.2% hits; M18 aspartyl aminopeptidase (Plasmodium falciparum 3D7);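 active = inhibition above the campaign mean inhibition over all tested compounds plus 3 SD, cut at about 28% in these data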;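 note: 0% = plate median of test compound wells and 100% = 2 mM ZnCl2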
UPR XBP1 act: activators of adaptive XBP1 UPR arm, primary screen, cell-based, CHO-XBP1 luciferase reporter, luminescence, uHTS; IRE1-XBP1 UPR activation; percent of tunicamycin response, DMSO as zero; activation, % at 20 µM; 330,000 compounds, 0.33% hits;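 active = versus positive control, 20 µM dose yields 30% or more activation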;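 note: 100% = tunicamycin at 10 µg/mL and 0% = DMSO only wells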
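Material: CHO cell line with stable XBP1 luciferase reporter; schedule: 16-18 h cell attachment at 37 °C, then 6 h compound exposure; signal: glow luminescence from Steady-Glo reagent; medium: serum-containing F12 medium, 10% FBS; benchmarks: tunicamycin 10 µg/mL and vehicle-only wells; read-out: percent activation relative to tunicamycin reference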
p97 ATPase inh: inhibitors of human p97 ATPase, primary screen, biochemical; inhibition, % at 8 µM; recombinant p97 ATPase, Kinase-Glo ATP luminescence, 3 h; 220,000 compounds, 0.42% hits; in the data active = inhibition above about 15%;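 note: 0% = DMSO vehicle and 100% = wells lacking enzyme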
CHOP UPR activ: activators of apoptotic CHOP UPR arm, primary screen, cell-based, CHO-CHOP luciferase reporter, luminescence, uHTS; UPR activation; percent of tunicamycin response over DMSO baseline; activation, % at 10 µM; 330,000 compounds, 0.34% hits;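 active = at 10 µM dose, activation of 40% or more, normalized to positive control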;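 note: 100% = tunicamycin at 10 µg/mL and 0% = DMSO alone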
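Test system: CHO CHOP reporter cells. Input: 500 CHO-CHOP cells per well. Medium: F12 with 10% FBS. Technique: luciferase luminescence. Measure: percent activation relative to tunicamycin control. Dosing: 10 µM compound, 0.5% DMSO. Timing: 16-18 h cell attachment, then 6 h compound exposure, 37 °C.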
PfM18AAP inh-2: PfM18AAP inhibitors, malaria aminopeptidase, confirmation, biochemical, QFRET, recombinant enzyme, triplicate | 2,400 compounds, 28% hits | inhibition, % at 7.35 µM | H-Glu-NHMec fluorogenic cleavage | shares compounds with PfM18AAP inh-1;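 active = mean inhibition over replicate wells above the hit cutoff set for the earlier primary screen, cut at about 29% in these data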;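 note: 0% = median of test compound wells and 100% = 2 mM ZnCl2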
CTSL1 confirm: cathepsin L1 inhibitors, retest, confirmation, counter-screen for PFM18AAP inhibitor project, biochemical, QFRET, triplicate | shares compounds with PfM18AAP inh-1 | purified cathepsin L1, Z-Leu-Arg-MCA fluorescence | inhibition, % at 5.96 µM | 2,400 tested, under 10 active;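 active = average inhibition across replicates above the hit cutoff set in the earlier primary screen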;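 note: 0% = median of test compound wells and 100% = Z-Phe-Ala-diazomethylketone 1 µM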
Target sequence (P07711 whole entry, looked up): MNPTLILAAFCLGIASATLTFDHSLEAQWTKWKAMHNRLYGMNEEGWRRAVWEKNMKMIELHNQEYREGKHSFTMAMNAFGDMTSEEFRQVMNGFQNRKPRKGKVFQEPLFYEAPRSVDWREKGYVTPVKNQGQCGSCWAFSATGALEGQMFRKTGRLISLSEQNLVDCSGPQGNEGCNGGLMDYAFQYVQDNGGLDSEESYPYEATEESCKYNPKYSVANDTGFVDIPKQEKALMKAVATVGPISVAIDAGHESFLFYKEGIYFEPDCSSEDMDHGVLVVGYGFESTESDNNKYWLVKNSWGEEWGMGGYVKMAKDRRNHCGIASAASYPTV
* marks the source's active call; other numbers are inactive results; . = no result given.

SMILES	CHOP inh	NS3 helicase inh	PfM18AAP inh-1	UPR XBP1 act	p97 ATPase inh	CHOP UPR activ	PfM18AAP inh-2	CTSL1 confirm
O=C(NNC(=O)c1ccc2ccccc2c1O)NC1CCCCC1	.	-3	49*	-7	.	0	7	-1
CCn1c(CC(=O)Nc2ccc(F)cc2)nnc1SCC(=O)N1CCOCC1	.	2	-7	-4	.	0	.	.
COc1cccc(-n2cc(-c3ccc(F)cc3)[nH]c2=S)c1	.	2	41*	1	.	2	26	0
COc1cc(C(=S)N2CCCC2)ccc1O	9	-5	-31	0	5	4	.	.
CC(=O)Oc1cc2oc(=O)cc(C)c2cc1OC(C)=O	18	10	47*	2	-3	-3	75*	19*
Cc1cc(=O)[nH]c(N=N/C(=N/Nc2ccc(O)cc2)c2ccccc2)n1	50	-7	16	0	0	3	.	.
CC(C)=CCC/C(C)=C/CNC(=O)C[C@H]1C[C@H](C(=O)N2CCOCC2)[C@@]2(C)c3[nH]c4cc(-c5ccco5)ccc4c3CCN2C1=O	.	.	.	10	.	5	.	.
Cc1cc(C)c2c(=O)n(CC(=O)N3CCC(Cc4ccccc4)CC3)sc2n1	107*	6	56*	-3	0	41*	22	1
COc1ccc(-n2c(SCC(=O)NCc3cccs3)nc3[nH]ncc3c2=O)cc1	-11	3	52*	-2	0	0	34*	0
Cc1ccc(C2=Nc3ccccc3SC(c3cccc([N+](=O)[O-])c3)C2)cc1 (centres undefined)	-6	-7	33*	-1	8	2	-51	3
Cc1cc(/C=N/NC(=O)CC#N)c(C)n1-c1ccc([N+](=O)[O-])cc1	23	-4	34*	2	3	0	-50	-7
COC(=O)c1sc(NC(=O)CSc2nc3cccnc3n2C)nc1C	.	14	4	2	.	-2	.	.
O=C(NNc1nc2c(F)cc(F)cc2s1)c1ccccc1	13	2	39*	3	5	3	23	2
NS(=O)(=O)c1ccc(NC(=S)N2CCC(Cc3ccccc3)CC2)cc1	.	-3	37*	-4	.	-1	-19	-4
CC1CN(C(=O)c2ccc(NS(=O)(=O)c3ccc(F)cc3)cc2)CC(C)O1 (centres undefined)	.	0	-4	-3	.	2	.	.
COc1ccccc1C(=O)COC(=O)c1cccc(S(=O)(=O)N2CCCC2)c1	.	-6	1	4	.	0	.	.
O=C1/C(=C/c2cccs2)SC(=S)N1CCCC(=O)N(CCO)c1ccccc1	.	-5	-4	2	.	2	.	.
CC(=O)Oc1ccc(C(=O)Nc2cc(C)on2)cc1	.	-2	-19	3	.	-9	.	.
CCOC(=O)N1CCN(S(=O)(=O)c2ccc(C(=O)NNc3nc4c(C)cc(C)cc4s3)cc2)CC1	18	-2	39*	-4	8	-2	-31	4
O=C(CSc1ccc(Br)cc1)N1CCN(S(=O)(=O)c2ccccc2)CC1	.	7	10	-4	.	0	.	.
Cc1ccc(S(=O)(=O)N2Cc3ccccc3CC2C(=O)Nn2cnnc2)cc1 (centres undefined)	19	-2	41*	0	5	0	36*	-3
O=C(NNc1nc2c(F)cccc2s1)c1ccccc1	8	3	43*	-2	-1	0	25	-2
Cc1ccc(C(=O)N2CCN(S(=O)(=O)c3ccccc3)CC2)s1	.	.	.	-2	.	-1	.	.
Cc1ccccc1-n1sc2cc(F)ccc2c1=O	30	9	70*	-3	3	2	64*	-7
NNC(=O)CNS(=O)(=O)c1ccc([N+](=O)[O-])cc1	26	0	35*	-2	-6	-1	-3	0
SMILES	CHOP inh	NS3 helicase inh	PfM18AAP inh-1	UPR XBP1 act	p97 ATPase inh	CHOP UPR activ	PfM18AAP inh-2	CTSL1 confirm
Cc1ccc(C)c(NC(=O)CN2C(=O)COc3ccc(S(=O)(=O)N4CCCC4)cc32)c1	.	-2	2	-2	.	3	.	.
Cc1cc(/C=C2\Sc3ccccc3N2C)cc(C)[n+]1CC1CCCO1 (centres undefined)	62	10	50*	2	-2	7	-41	3
Oc1cccc(C=NCc2ccccc2)c1O	16	18	14	-3	-5	-1	.	.
COc1ccc(-n2c(O)c(C=NC3CC3)c(=O)[nH]c2=O)cc1	5	4	3	-5	5	-1	.	.
O=C(Nc1cc(N2CCOCC2)ncn1)NC1(C(F)(F)F)Oc2ccccc2O1	63	1	76*	4	0	1	66*	1
Cc1c(C(=O)O)cccc1-c1ccc(/C=N/n2cnnc2)o1	.	6	35*	-3	.	1	-1	-3
Cc1ccnc(NC(=O)CCC(=O)c2cc(C)sc2C)c1	.	.	.	2	.	1	.	.
O=C(CN1CCN(c2nc(-c3ccc(Cl)cc3)cs2)CC1)NCc1ccco1	39	-6	5	2	3	0	.	.
Cc1nn(C2CCS(=O)(=O)C2)c(Cl)c1/C=C/C(=O)OCC(=O)c1cc(C)n(-c2ccc(F)cc2)c1C (centres undefined)	56	6	1	1	-8	5	.	.
COc1ccc(/C=C2\SC(=S)N(CCC(=O)Nc3cccc(O)c3)C2=O)cc1	.	23	-1	0	.	12	.	.
COc1ccc(-c2cn(-c3ccccc3)c(=S)[nH]2)cc1OC	.	-7	44*	-6	.	4	11	-5
CC(C)(C)c1ccc(C(=O)NCCC(=O)Nc2ccc3c(c2)OCCO3)cc1	.	.	.	-5	.	-1	.	.
CN(C(=O)COC(=O)c1cc([N+](=O)[O-])ccc1Cl)c1ccccc1	.	0	-1	4	.	1	.	.
C/C(=N\Nc1nc2ccccc2[nH]1)c1ccc(N2CCOCC2)cc1	-44	5	46*	12	-4	5	-69	-5
O=C(c1ccc(N2C(=O)c3ccccc3C2=O)cc1)N1CCCCC1	.	25	0	3	.	0	.	.
COc1ccc(/C=C/C(=O)OCC(=O)NCc2ccco2)c(OC)c1	-2	0	0	-2	4	0	.	.
